# Assay results collected from several papers.
# Protocols differ between the studies behind these lines.
# Target: Serine/threonine-protein kinase MARK1 (MARK1, Homo sapiens, UniProt Q9P0L2)
Compound,assay,setting,remaining binding [%]
COc1ncc2cc3ccccc3nc2c1C#N,"cell-free assay, competition with immobilised ligand",5 µM,65
O=C(NCCCN1CCOCC1)c1ccc(Nc2ncc(Cl)c(-c3ccc(Cl)s3)n2)cc1,"binding, competition with immobilised ligand",1 µM,25
COc1cc(-c2cn(C3CCc4c(F)cccc4N(CC(F)(F)F)C3=O)nn2)ccc1-n1cnc(C)c1 (stereo not shown),"cell-free assay, competition with immobilised ligand",1 µM,100
CNC(=O)[C@@H]1CC[C@@H](n2c(-c3ccc4cnccc4c3)nc3ccc(C(=O)NCc4cccc(C(N)=O)c4)cc32)C1,"binding, competition with immobilised ligand",1 µM,94
O=C(NCCCN1CCOCC1)c1ccc(Nc2nccc(-c3cc4ccccc4s3)n2)cc1,"binding, competition with immobilised ligand",1 µM,66
Cn1nc(C(=O)NCc2ccc(C(=O)O)cc2)cc1-c1ccc2[nH]ccc2c1,"cell-free assay, competition with immobilised ligand",0.1 µM,100
O=C(c1ccc(Nc2ncc(Cl)c(-c3cc4ccccc4s3)n2)cc1)N1CCC(N2CCCC2)CC1,"binding, competition with immobilised ligand",1 µM,27
O=C(NCC1CCOCC1)c1n[nH]cc1NC(=O)c1c(F)cccc1F,"binding, competition with immobilised ligand",1 µM,100
CN(CCCC(F)(F)F)c1nccc(-c2cnn3ncccc23)n1,binding,1 µM,100
c1cncc(-c2cccc(Nc3nccc(NC4CCCCC4)n3)c2)c1,"binding, competition with immobilised ligand",10 µM,90
N[C@@H]1CCN(c2nccc(-c3cnn4ncccc34)n2)C1,binding,1 µM,100
Cc1nc(Cc2cccc(C(F)(F)F)c2)sc1-c1ccc(C(N)=O)nc1,"cell-free assay, competition with immobilised ligand",1 µM,90
c1cnn2ncc(-c3ccnc(N4CCC45COC5)n3)c2c1,binding,1 µM,91
CC(C)(O)c1cncc(-c2nc3ccc(F)cc3n2C2CC2)c1,"cell-free assay, competition with immobilised ligand",1 µM,100
CN(C)c1ncc(F)c(-c2cnn3ncccc23)n1,binding,1 µM,100
COc1ccc2cc(OCC3(C(=O)O)CN(C(=O)c4ccc(F)cc4)C3)ccc2c1,"cell-free assay, competition with immobilised ligand",1 µM,100
COc1ccnn2ncc(-c3ccnc(N(C)C)n3)c12,binding,1 µM,97
O=c1nc(-c2ccccn2)sc2ccccc12,"binding, competition with immobilised ligand",1 µM,100
CC1CCCN1c1nccc(-c2cnn3ncccc23)n1 (stereo not shown),binding,1 µM,100
CCN1CCN(Cc2ccc(C(=O)Nc3ccc(C)c(Oc4ccc5c(c4)CC(=O)N5)c3)cc2C(F)(F)F)CC1,"binding, competition with immobilised ligand",1 µM,100
CNC(=O)Nc1ccc2c(c1)CC[C@@]21OC(=O)N(CC(=O)N(Cc2ccc(F)cc2)[C@@H](C)C(F)(F)F)C1=O,"cell-free assay, competition with immobilised ligand",1 µM,89
C[C@H]1CCN(c2nccc(-c3cnn4ncccc34)n2)C1,binding,1 µM,92
